Laboratory results reported in ChEMBL document CHEMBL2062449, “Eco-friendly synthesis and biological evaluation of substituted pyrano[2,3-c]pyrazoles” (Bioorg Med Chem Lett, 2012).
≈ marks a conversion by molar mass, not a printed value.

What was measured:
Staphylococcus aureus [1] = experiment: Antibacterial activity against Staphylococcus aureus at […] after 24 hrs by agar diffusion method; assay type: functional
How it was run: (§1)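 Single-concentration antibacterial screen at 100 μg/50 μL per test against the standard bacterial strains.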

Bacillus subtilis [2] = experiment: Antibacterial activity against Bacillus subtilis at […] after 24 hrs by agar diffusion method; assay type: functional; how it was run: as §1
Escherichia coli [3] = experiment: Antibacterial activity against Escherichia coli at […] after 24 hrs by agar diffusion method; assay type: functional; how it was run: as §1
Pseudomonas aeruginosa [4] = experiment: Antibacterial activity against Pseudomonas aeruginosa at 100 ug/[…] after 24 hrs by agar diffusion method; assay type: functional; how it was run: as §1
Staphylococcus aureus [5] = experiment: Antibacterial activity against Staphylococcus aureus after 18 to 24 hrs by broth microdilution method; assay type: functional
Bacillus subtilis [6] = experiment: Antibacterial activity against Bacillus subtilis after 18 to 24 hrs by broth microdilution method; assay type: functional
Escherichia coli [7] = experiment: Antibacterial activity against Escherichia coli after 18 to 24 hrs by broth microdilution method; assay type: functional
Pseudomonas aeruginosa [8] = experiment: Antibacterial activity against Pseudomonas aeruginosa after 18 to 24 hrs by broth microdilution method; assay type: functional
Rattus norvegicus [9] = experiment: Antiinflammatory activity in Wistar rat assessed as protection against carrageenan-induced paw edema at 100 mg/kg, po administered 1 hr before carrageenan challenge measured after 30 mins; assay type: functional
Rattus norvegicus [10] = experiment: Antiinflammatory activity in Wistar rat assessed as protection against carrageenan-induced paw edema at 100 mg/kg, po administered 1 hr before carrageenan challenge measured after 1 hr; assay type: functional
Rattus norvegicus [11] = experiment: Antiinflammatory activity in Wistar rat assessed as protection against carrageenan-induced paw edema at 100 mg/kg, po administered 1 hr before carrageenan challenge measured after 2 hrs; assay type: functional
Rattus norvegicus [12] = experiment: Antiinflammatory activity in Wistar rat assessed as protection against carrageenan-induced paw edema at 100 mg/kg, po administered 1 hr before carrageenan challenge measured after 3 hrs; assay type: functional
Rattus norvegicus [13] = experiment: Antiinflammatory activity in Wistar rat assessed as protection against carrageenan-induced paw edema at 100 mg/kg, po administered 1 hr before carrageenan challenge measured after 4 hrs; assay type: functional
MCF7 [14] = experiment: Cytotoxicity against estrogen receptor-positive human MCF7 cells assessed as inhibition of cell proliferation at 1 ug/ml after 24 hrs by MTT assay; assay type: functional; settings: MCF7, 24 h
How it was run: (§2)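 MTT assay on MCF-7 human breast cancer cells, Taxol as reference; percentage inhibition of cell proliferation read at graded concentrations from 0.1 to 50 μg/mL (typically five or six levels per compound); IC50 in μg/mL derived from the inhibition series.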

MCF7 [15] = experiment: Cytotoxicity against estrogen receptor-positive human MCF7 cells assessed as inhibition of cell proliferation at 2 ug/ml after 24 hrs by MTT assay; assay type: functional; settings: MCF7, 24 h; how it was run: as §2
MCF7 [16] = experiment: Cytotoxicity against estrogen receptor-positive human MCF7 cells assessed as inhibition of cell proliferation at 4 ug/ml after 24 hrs by MTT assay; assay type: functional; settings: MCF7, 24 h; how it was run: as §2
MCF7 [17] = experiment: Cytotoxicity against estrogen receptor-positive human MCF7 cells assessed as inhibition of cell proliferation at 0.5 ug/ml after 24 hrs by MTT assay; assay type: functional; settings: MCF7, 24 h; how it was run: as §2
MCF7 [18] = experiment: Cytotoxicity against estrogen receptor-positive human MCF7 cells assessed as inhibition of cell proliferation at 6 ug/ml after 24 hrs by MTT assay; assay type: functional; settings: MCF7, 24 h; how it was run: as §2
MCF7 [19] = experiment: Cytotoxicity against estrogen receptor-positive human MCF7 cells assessed as inhibition of cell proliferation at 8 ug/ml after 24 hrs by MTT assay; assay type: functional; settings: MCF7, 24 h; how it was run: as §2
MCF7 [20] = experiment: Cytotoxicity against estrogen receptor-positive human MCF7 cells assessed as inhibition of cell proliferation after 24 hrs by MTT assay; assay type: functional, cell-based; settings: Homo sapiens, MCF7, 24 h; read-out: IC50; how it was run: as §2
MCF7 [21] = experiment: Cytotoxicity against estrogen receptor-positive human MCF7 cells assessed as inhibition of cell proliferation at 5 ug/ml after 24 hrs by MTT assay; assay type: functional; settings: MCF7, 24 h; how it was run: as §2
MCF7 [22] = experiment: Cytotoxicity against estrogen receptor-positive human MCF7 cells assessed as inhibition of cell proliferation at 0.1 ug/ml after 24 hrs by MTT assay; assay type: functional; settings: MCF7, 24 h; how it was run: as §2
MCF7 [23] = experiment: Cytotoxicity against estrogen receptor-positive human MCF7 cells assessed as inhibition of cell proliferation at 0.25 ug/ml after 24 hrs by MTT assay; assay type: functional; settings: MCF7, 24 h; how it was run: as §2
MCF7 [24] = experiment: Cytotoxicity against estrogen receptor-positive human MCF7 cells assessed as inhibition of cell proliferation at 2.5 ug/ml after 24 hrs by MTT assay; assay type: functional; settings: MCF7, 24 h; how it was run: as §2

Row | Structure (SMILES) | inhibition zone (IZ) (Staphylococcus aureus [1]) [mm] | inhibition zone (IZ) (Bacillus subtilis [2]) [mm] | inhibition zone (IZ) (Escherichia coli [3]) [mm] | inhibition zone (IZ) (Pseudomonas aeruginosa [4]) [mm] | Activity (Rattus norvegicus [9]) [%] | Activity (Rattus norvegicus [10]) [%] | Activity (Rattus norvegicus [11]) [%] | Activity (Rattus norvegicus [12]) [%] | Activity (Rattus norvegicus [13]) [%] | inhibition at 1 µg/mL (MCF7 [14]) [%] | inhibition at 0.5 µg/mL (MCF7 [17]) [%] | IC50 (MCF7 [20]) [µg/mL] | other results
1 | CC1=NN=C2OC(N)=C(C#N)C(c3ccc(Oc4nc(Cl)c(Cl)cc4Cl)cc3)C12 (stereo unspecified) | 15 | 20 | 22 | 14 | 29.4 | 50 | 67.1 | 72 | 54.9 | 17.4 | 5.34 | 4.46 (≈ 9.95 µM) | MIC (Staphylococcus aureus [5]): 3.12 µg/mL (≈ 6.96 µM); MIC (Bacillus subtilis [6]): 6.25 µg/mL (≈ 13.9 µM); MIC (Escherichia coli [7]): 1.56 µg/mL (≈ 3.48 µM); MIC (Pseudomonas aeruginosa [8]): 3.12 µg/mL (≈ 6.96 µM); inhibition at 2 µg/mL (MCF7 [15]): 31.9%; inhibition at 4 µg/mL (MCF7 [16]): 42.5%; inhibition at 6 µg/mL (MCF7 [18]): 65.2%; inhibition at 8 µg/mL (MCF7 [19]): 68.6%
2 | Cc1[nH]nc2c1C(c1cccc(Oc3ccccc3)c1)C(C#N)=C(N)O2 (stereo unspecified) | 7 | 9 | 9 | 11 | 17.6 | 33.3 | 47.9 | 66.6 | 61.5 | 43.5 | 20.2 | 1.63 (≈ 4.73 µM) | inhibition at 5 µg/mL (MCF7 [21]): 83.7%; inhibition at 0.1 µg/mL (MCF7 [22]): 8.26%; inhibition at 0.25 µg/mL (MCF7 [23]): 14%; inhibition at 2.5 µg/mL (MCF7 [24]): 68.6%
